Values after ≈ are worked out from the molar mass of the structure shown.
How the values were obtained:
Arthrodermataceae [1] = test: Antifungal activity against dermatophytes at 28 degC after 7 days by broth microdilution test; type: functional; conditions: 168 h
Method in brief: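 Ten clinical isolates (two M. canis, five M. gypseum, three T. mentagrophytes) tested by NCCLS M38-A broth microdilution in MOPS-buffered RPMI 1640, pH 7.0, over 0.25–128 µg/mL. Conidial/hyphal suspension from PDA slants (28 °C, 7 days) adjusted to 65–70% transmittance at OD530, then diluted 1:50.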

Arthrodermataceae [2] = test: Antifungal activity against dermatophytes at 28 degC after 5 days by broth microdilution test; conditions: for MFC: Arthrodermataceae
[3] = Cytotoxicity against human K562 cells after assessed as reduction of cell viability 24 hrs by MTT assay; type: cell-based
Method in brief: (§1)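 U937 and K562 cells, from ATCC, plated at 5 × 10^4/mL in phenol-red-free RPMI-1640 with 20% FBS and penicillin/streptomycin. Compounds added 2 h later at 25–100 µg/mL, then 24 h at 37 °C. MTT at 1 mg/mL for 3 h, formazan dissolved in isopropanol with 0.1 N HCl, absorbance read at 570 nm. CC50 is the concentration reducing viability by 50% versus the drug-free control.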

Candida albicans [4] = test: Antifungal activity against Candida albicans ATCC 10261 at 35 degC after 48 hrs by broth microdilution test; type: functional; conditions: Candida albicans, ATCC 10261, 48 h; for MIC: read-out: MIC; for MIC50: read-out: MIC50; for MIC90: read-out: MIC90
Method in brief: (§2)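 Broth microdilution per NCCLS M27-A2. Stocks in 100% DMSO, diluted in RPMI 1640 with 0.165 M MOPS at pH 7.0; final range 0.25–128 µg/mL. Inoculum 1000–5000 cells/mL from SDA subcultures. […] C. parapsilosis ATCC22019 served as QC strain.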

Candida parapsilosis = test: Antifungal activity against Candida parapsilosis ATCC 22019 at 35 degC after 48 hrs by broth microdilution test; type: functional; conditions: Lodderomyces parapsilosis, ATCC 22019, 48 h; for MFC: read-out: MFC; for MIC: read-out: MIC; method in brief: as §2
Candida albicans [5] = test: Antifungal activity against Candida albicans ATCC 10261 at 35 degC after 48 to 96 hrs by broth microdilution test; type: functional; conditions: for MFC: Candida albicans, ATCC 10261, read-out: MFC
Method in brief: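 Minimal fungicidal concentration for Candida. […] MFC is the lowest concentration allowing fewer than two colonies (99% killing).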

[6] = Cytotoxicity against human U937 cells assessed as reduction of cell viability after 24 hrs by MTT assay; type: cell-based, U-937; method in brief: as §1
Arthrodermataceae [7] = test: Antifungal activity against dermatophytes at 28 degC after 48 to 96 hrs by broth microdilution test

c1ccc(OC(CCn2ccnc2)c2ccccc2)cc1 (stereo not drawn)
MIC (Arthrodermataceae [1]): 24.1 µg/mL (≈ 86.6 µM) | MIC50 (Arthrodermataceae [1]): 16 µg/mL (≈ 57.5 µM) | MIC90 (Arthrodermataceae [1]): 32 µg/mL (≈ 115 µM) | MFC90 (Arthrodermataceae [2]): 64 µg/mL (≈ 230 µM) | MFC (Arthrodermataceae [2]): 56.5 µg/mL (≈ 203 µM) | CC50 at 24 h [3]: 220 µM | MIC (Candida albicans [4]): 62.7 µg/mL (≈ 225 µM) | MIC50 (Candida albicans [4]): 32 µg/mL (≈ 115 µM) | MIC90 (Candida albicans [4]): 128 µg/mL (≈ 460 µM) | MFC (Candida parapsilosis): 32 µg/mL (≈ 115 µM) | MIC (Candida parapsilosis): 16 µg/mL (≈ 57.5 µM) | MFC50 (Candida albicans [5]): 64 µg/mL (≈ 230 µM) | MFC90 (Candida albicans [5]): 128 µg/mL (≈ 460 µM) | MFC (Candida albicans [5]): 83.2 µg/mL (≈ 299 µM) | CC50 at 24 h [6]: 201 µM | MFC50 (Arthrodermataceae [7]): 64 µg/mL (≈ 230 µM)

Cc1ccc(C(CCn2ccnc2)Oc2cc(Cl)cc(Cl)c2)cc1 (stereo not drawn)
MIC (Arthrodermataceae [1]): 5.6 µg/mL (≈ 15.5 µM) | MIC50 (Arthrodermataceae [1]): 4 µg/mL (≈ 11.1 µM) | MIC90 (Arthrodermataceae [1]): 8 µg/mL (≈ 22.1 µM) | MFC90 (Arthrodermataceae [2]): 16 µg/mL (≈ 44.3 µM) | MFC (Arthrodermataceae [2]): 14.4 µg/mL (≈ 39.9 µM) | CC50 at 24 h [3]: 98 µM | MIC (Candida albicans [4]): 11.9 µg/mL (≈ 32.9 µM) | MIC50 (Candida albicans [4]): 16 µg/mL (≈ 44.3 µM) | MIC90 (Candida albicans [4]): 16 µg/mL (≈ 44.3 µM) | MFC (Candida parapsilosis): 8 µg/mL (≈ 22.1 µM) | MIC (Candida parapsilosis): 1 µg/mL (≈ 2.77 µM) | MFC50 (Candida albicans [5]): 16 µg/mL (≈ 44.3 µM) | MFC90 (Candida albicans [5]): 64 µg/mL (≈ 177 µM) | MFC (Candida albicans [5]): 34.6 µg/mL (≈ 95.8 µM) | CC50 at 24 h [6]: 160 µM | MFC50 (Arthrodermataceae [7]): 16 µg/mL (≈ 44.3 µM)

Cc1ccc(C(CCn2ccnc2)Oc2ccc(Cl)cc2Cl)cc1 (stereo not drawn)
MIC (Arthrodermataceae [1]): 12 µg/mL (≈ 33.2 µM) | MIC50 (Arthrodermataceae [1]): 8 µg/mL (≈ 22.1 µM) | MIC90 (Arthrodermataceae [1]): 16 µg/mL (≈ 44.3 µM) | MFC90 (Arthrodermataceae [2]): 32 µg/mL (≈ 88.6 µM) | MFC (Arthrodermataceae [2]): 24 µg/mL (≈ 66.4 µM) | CC50 at 24 h [3]: 97 µM | MIC (Candida albicans [4]): 3.15 µg/mL (≈ 8.72 µM) | MIC50 (Candida albicans [4]): 4 µg/mL (≈ 11.1 µM) | MIC90 (Candida albicans [4]): 4 µg/mL (≈ 11.1 µM) | MFC (Candida parapsilosis): 4 µg/mL (≈ 11.1 µM) | MIC (Candida parapsilosis): 1 µg/mL (≈ 2.77 µM) | MFC50 (Candida albicans [5]): 8 µg/mL (≈ 22.1 µM) | MFC90 (Candida albicans [5]): 16 µg/mL (≈ 44.3 µM) | MFC (Candida albicans [5]): 8.4 µg/mL (≈ 23.3 µM) | CC50 at 24 h [6]: 150 µM | MFC50 (Arthrodermataceae [7]): 16 µg/mL (≈ 44.3 µM)

CCc1ccc(OC(CCn2ccnc2)c2ccc(Cl)cc2)cc1 (stereo not drawn)
CC50 at 24 h [3]: 185 µM | MIC (Candida albicans [4]): 6.5 µg/mL (≈ 19.1 µM) | MIC50 (Candida albicans [4]): 8 µg/mL (≈ 23.5 µM) | MIC90 (Candida albicans [4]): 8 µg/mL (≈ 23.5 µM) | MFC (Candida parapsilosis): 16 µg/mL (≈ 46.9 µM) | MIC (Candida parapsilosis): 8 µg/mL (≈ 23.5 µM) | MFC50 (Candida albicans [5]): 8 µg/mL (≈ 23.5 µM) | MFC90 (Candida albicans [5]): 16 µg/mL (≈ 46.9 µM) | MFC (Candida albicans [5]): 12.5 µg/mL (≈ 36.7 µM) | CC50 at 24 h [6]: 265 µM

Cc1ccc(OC(Cn2ccnc2)c2ccc(Cl)cc2)cc1 (stereo not drawn)
CC50 at 24 h [3]: 99 µM | MIC (Candida albicans [4]): 22.3 µg/mL (≈ 71.3 µM) | MIC50 (Candida albicans [4]): 16 µg/mL (≈ 51.2 µM) | MIC90 (Candida albicans [4]): 32 µg/mL (≈ 102 µM) | MIC (Candida parapsilosis): 4 µg/mL (≈ 12.8 µM) | MFC (Candida albicans [5]): 32 µg/mL (≈ 102 µM) | CC50 at 24 h [6]: 150 µM

Cc1ccc(C(CCn2ccnc2)Oc2ccc(C)cc2Cl)cc1 (stereo not drawn)
CC50 at 24 h [3]: 123 µM | MIC (Candida albicans [4]): 6.5 µg/mL (≈ 19.1 µM) | MIC50 (Candida albicans [4]): 8 µg/mL (≈ 23.5 µM) | MIC90 (Candida albicans [4]): 8 µg/mL (≈ 23.5 µM) | MFC (Candida parapsilosis): 8 µg/mL (≈ 23.5 µM) | MIC (Candida parapsilosis): 4 µg/mL (≈ 11.7 µM) | MFC50 (Candida albicans [5]): 32 µg/mL (≈ 93.9 µM) | MFC90 (Candida albicans [5]): 32 µg/mL (≈ 93.9 µM) | MFC (Candida albicans [5]): 24 µg/mL (≈ 70.4 µM) | CC50 at 24 h [6]: 151 µM

CCc1ccc(OC(CCn2ccnc2)c2ccc(C)cc2)cc1 (stereo not drawn)
CC50 at 24 h [3]: 136 µM | MIC (Candida albicans [4]): 8.7 µg/mL (≈ 27.2 µM) | MIC50 (Candida albicans [4]): 4 µg/mL (≈ 12.5 µM) | MIC90 (Candida albicans [4]): 16 µg/mL (≈ 49.9 µM) | MFC (Candida parapsilosis): 8 µg/mL (≈ 25 µM) | MIC (Candida parapsilosis): 4 µg/mL (≈ 12.5 µM) | MFC50 (Candida albicans [5]): 32 µg/mL (≈ 99.9 µM) | MFC90 (Candida albicans [5]): 32 µg/mL (≈ 99.9 µM) | MFC (Candida albicans [5]): 28 µg/mL (≈ 87.4 µM) | CC50 at 24 h [6]: 152 µM

CC(C)c1ccc(OC(CCn2ccnc2)c2ccc(Cl)cc2)cc1 (stereo not drawn)
CC50 at 24 h [3]: 138 µM | MIC (Candida albicans [4]): 18.5 µg/mL (≈ 52.1 µM) | MIC50 (Candida albicans [4]): 8 µg/mL (≈ 22.5 µM) | MIC90 (Candida albicans [4]): 32 µg/mL (≈ 90.2 µM) | MFC (Candida parapsilosis): 32 µg/mL (≈ 90.2 µM) | MIC (Candida parapsilosis): 8 µg/mL (≈ 22.5 µM) | MFC50 (Candida albicans [5]): 32 µg/mL (≈ 90.2 µM) | MFC90 (Candida albicans [5]): 32 µg/mL (≈ 90.2 µM) | MFC (Candida albicans [5]): 25.5 µg/mL (≈ 71.9 µM) | CC50 at 24 h [6]: 208 µM

Clc1cc(Cl)cc(OC(CCn2ccnc2)c2ccccc2)c1 (stereo not drawn)
MIC (Arthrodermataceae [1]): 7.2 µg/mL (≈ 20.7 µM) | MIC50 (Arthrodermataceae [1]): 8 µg/mL (≈ 23 µM) | MIC90 (Arthrodermataceae [1]): 8 µg/mL (≈ 23 µM) | MFC90 (Arthrodermataceae [2]): 16 µg/mL (≈ 46.1 µM) | MFC (Arthrodermataceae [2]): 15 µg/mL (≈ 43.2 µM) | MIC (Candida albicans [4]): 13.8 µg/mL (≈ 39.7 µM) | MIC50 (Candida albicans [4]): 16 µg/mL (≈ 46.1 µM) | MIC90 (Candida albicans [4]): 16 µg/mL (≈ 46.1 µM) | MFC (Candida parapsilosis): 4 µg/mL (≈ 11.5 µM) | MIC (Candida parapsilosis): 0.5 µg/mL (≈ 1.44 µM) | MFC50 (Candida albicans [5]): 32 µg/mL (≈ 92.2 µM) | MFC90 (Candida albicans [5]): 64 µg/mL (≈ 184 µM) | MFC (Candida albicans [5]): 29.8 µg/mL (≈ 85.8 µM) | MFC50 (Arthrodermataceae [7]): 16 µg/mL (≈ 46.1 µM)

Clc1cccc(Cl)c1OC(CCn1ccnc1)c1ccccc1 (stereo not drawn)
MIC (Arthrodermataceae [1]): 7.6 µg/mL (≈ 21.9 µM) | MIC50 (Arthrodermataceae [1]): 8 µg/mL (≈ 23 µM) | MIC90 (Arthrodermataceae [1]): 8 µg/mL (≈ 23 µM) | MFC90 (Arthrodermataceae [2]): 32 µg/mL (≈ 92.2 µM) | MFC (Arthrodermataceae [2]): 28.8 µg/mL (≈ 82.9 µM) | MIC (Candida albicans [4]): 46.2 µg/mL (≈ 133 µM) | MIC50 (Candida albicans [4]): 64 µg/mL (≈ 184 µM) | MIC90 (Candida albicans [4]): 64 µg/mL (≈ 184 µM) | MFC (Candida parapsilosis): 32 µg/mL (≈ 92.2 µM) | MIC (Candida parapsilosis): 2 µg/mL (≈ 5.76 µM) | MFC50 (Candida albicans [5]): 64 µg/mL (≈ 184 µM) | MFC90 (Candida albicans [5]): 64 µg/mL (≈ 184 µM) | MFC (Candida albicans [5]): 64 µg/mL (≈ 184 µM) | MFC50 (Arthrodermataceae [7]): 32 µg/mL (≈ 92.2 µM)
